From ChEMBL document CHEMBL1124180, “Asymmetric synthesis and properties of the enantiomers of the antibacterial agent 7-(3-aminopyrrolidin-1-yl)-1-(2,4-difluorophenyl)-1,4-dihydro-6- fluoro-4-oxo-1,8-naphthyridine-3-carboxylic acid hydrochloride” (J Med Chem, 1988)

Assays:
Assay type in all cases: functional
[1] = test system: Staphylococcus aureus; assay: In vitro activity against Staphylococcus aureus(45 RAR2)
How it was run: (§1)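 MIC determined by agar dilution on brain-heart infusion agar under aerobic conditions.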

[2] = test system: Acinetobacter sp.; assay: In vitro activity against Acinetobacter sp.(CMX 669).; how it was run: as §1
[3] = test system: Bacteroides thetaiotaomicron; assay: In vitro activity against thetaiotaomicron (ATCC 29741)
How it was run: (§2)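 Anaerobic MICs measured by agar dilution on Wilkins-Chalgren agar.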

[4] = test system: Pseudomonas aeruginosa; assay: In vitro activity against Pseudomonas aeruginosa (BMH10); how it was run: as §1
[5] = test system: Fusobacterium; assay: In vitro activity against Fusobacterium sp.(GS-10)
How it was run: (§3)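 MIC determined under anaerobic conditions on Wilkins-Chalgren agar.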

[6] = test system: Providencia stuartii; assay: In vitro activity against Providencia stuartii (CMX 640); how it was run: as §1
[7] = test system: Micrococcus luteus; assay: In vitro activity against Micrococcus luteus (ATCC 4698); how it was run: as §1
[8] = test system: Clostridium perfringens; assay: In vitro activity against Clostridium perfringens (788)
[9] = test system: Clostridium perfringens; assay: In vitro activity against Clostridium perfringens (104AT13124)
[10] = test system: Bacteroides fragilis; assay: In vitro activity against Bacteroides fragilis (784); how it was run: as §3
[11] = test system: Staphylococcus aureus; assay: In vitro activity against Staphylococcus aureus (A5177); how it was run: as §1
[12] = test system: Bacteroides fragilis; assay: In vitro activity against Bacteroides fragilis (105AT25285); how it was run: as §3
[13] = test system: Streptococcus pyogenes; assay: In vitro activity against Streptococcus pyogenes (2548 INDUC).; how it was run: as §1
[14] = test system: Clostridium perfringens; assay: In vitro activity against Clostridium perfringens (SFBC 2026)
[15] = test system: Bacteroides fragilis; assay: In vitro activity against Bacteroides fragilis (SFM2906A); how it was run: as §3
[16] = test system: Staphylococcus aureus; assay: In vitro activity against Staphylococcus aureus(CMX 553); how it was run: as §1
[17] = test system: Bacteroides fragilis; assay: In vitro activity against Bacteroides fragilis (SFM2975-7); how it was run: as §3
[18] = test system: Escherichia coli; assay: In vitro activity against Escherichia coli (H560)
How it was run: (§4)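 MIC for aerobic bacteria, measured on brain-heart infusion agar.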

[19] = test system: Pseudomonas aeruginosa; assay: In vitro activity against Pseudomonas aeruginosa (K799/WT).; how it was run: as §1
[20] = test system: Peptoniphilus asaccharolyticus; assay: In vitro activity against Peptococcus asaccharolyticus (ATCC 14963).; how it was run: as §3
[21] = test system: Prevotella bivia; assay: In vitro activity against t Bacteroides bivius(B 6140); how it was run: as §2
[22] = test system: Cutibacterium acnes; assay: In vitro activity against Propionibacterium acnes (132); how it was run: as §3
[23] = test system: Staphylococcus aureus; assay: In vitro activity against Staphylococcus aureus(45); how it was run: as §1
[24] = test system: Parvimonas micra; assay: In vitro activity against Peptostreptococcus micros (ATCC 33270).; how it was run: as §3
[25] = test system: Escherichia coli; assay: In vitro activity against Escherichia coli (SS).; how it was run: as §4
[26] = test system: Phocaeicola vulgatus; assay: In vitro activity against Bacteroides vulgatus(792); how it was run: as §3
[27] = test system: Escherichia coli; assay: In vitro activity against Escherichia coli (DC-2); how it was run: as §4
[28] = test system: Prevotella disiens; assay: In vitro activity against Bacteroides disiens (ATCC 29426); how it was run: as §3
[29] = test system: Streptococcus equinus; assay: In vitro activity against Streptococcus bovis (A5169).; how it was run: as §1
[30] = test system: Streptococcus pyogenes; assay: In vitro activity against Streptococcus pyogenes(930 CONST).; how it was run: as §1
[31] = test system: Pseudomonas aeruginosa; assay: In vitro activity against Pseudomonas aeruginosa (A5007).; how it was run: as §1
[32] = test system: Burkholderia cepacia; assay: In vitro activity against Pseudomonas cepacia (296I); how it was run: as §1
[33] = test system: Finegoldia magna; assay: In vitro activity against Peptococcus magnus (ATCC 29328); how it was run: as §3
[34] = test system: Thomasclavelia ramosa; assay: In vitro activity against Clostridium romosum (7)
[35] = test system: Bacteroides thetaiotaomicron; assay: In vitro activity against Bacteroides thetaiotaomicron (106); how it was run: as §3
[36] = test system: Phocaeicola vulgatus; assay: In vitro activity against Bacteroides vulgatus(SFBC 2375); how it was run: as §3
[37] = test system: Bacteroides thetaiotaomicron; assay: In vitro activity against Bacteroides thetaiotaomicron (ATCC 29742); how it was run: as §3
[38] = test system: Enterococcus faecium; assay: In vitro activity against Enterococcus faecium (ATCC 8043).; how it was run: as §1
[39] = test system: Hoylesella loescheii; assay: In vitro activity against Bacteroides loescheii (ATCC 15930).; how it was run: as §3
[40] = test system: Staphylococcus aureus; assay: In vitro activity against Staphylococcus aureus(CMX 686B); how it was run: as §1
[41] = test system: Clostridioides difficile; assay: In vitro activity against Clostridium difficile (ATCC 17857)
[42] = test system: Clostridioides difficile; assay: In vitro activity against Clostridium difficile (ATCC 9689)
[43] = test system: Staphylococcus epidermidis; assay: In vitro activity against Staphylococcus epidermidis (3519); how it was run: as §1
[44] = test system: Peptostreptococcus anaerobius; assay: In vitro activity against Peptostreptococcus anaerobius (ATCC 27337); how it was run: as §3
[45] = test system: Fusobacterium nucleatum; assay: In vitro activity against Fusobacterium nucleatum (ATCC 25586); how it was run: as §3
[46] = test system: Staphylococcus aureus; assay: In vitro activity against Staphylococcus aureus(CMX 503A); how it was run: as §1
[47] = test system: Streptococcus agalactiae; assay: In vitro activity against Streptococcus agalactiae (CMX 508).; how it was run: as §1
[48] = test system: Streptococcus pyogenes; assay: In vitro activity against Streptococcus pyogenes (EES61); how it was run: as §1
[49] = test system: Veillonella parvula; assay: In vitro activity against Veillonella parvula (ATCC 10790); how it was run: as §2
[50] = test system: Prevotella melaninogenica; assay: In vitro activity against Bacteroides melaninogenicus (ATCC 25845).; how it was run: as §3
[51] = test system: Staphylococcus aureus; assay: In vitro activity against Staphylococcus aureus(ATCC 6538P); how it was run: as §1
[52] = test system: Escherichia coli; assay: In vitro activity against Escherichia coli (KNK437); how it was run: as §4
[53] = test system: Micrococcus luteus; assay: In vitro activity against Micrococcus luteus (ATCC 9341); how it was run: as §1
[54] = test system: Klebsiella aerogenes; assay: In vitro activity against Enterobacter aerogenes (ATCC 13048).; how it was run: as §1
[55] = test system: Escherichia coli; assay: In vitro activity against Escherichia coli Juhl; how it was run: as §4
[56] = test system: Bacteroides fragilis; assay: In vitro activity against Bacteroides fragilis (SFM2929-1); how it was run: as §3
[57] = test system: Klebsiella pneumoniae; assay: In vitro activity against Klebsiella pneumoniae (ATCC 8045).; how it was run: as §1
[58] = test system: Peptostreptococcus; assay: In vitro activity against Peptostreptococcus sp.(TB-11)
How it was run: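 MIC for anaerobic bacteria, measured on Wilkins-Chalgren agar.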

[59] = test system: Bacteroides thetaiotaomicron; assay: In vitro activity against Bacteroides thetaiotaomicron (SFM2975-2); how it was run: as §3
[60] = test system: Bacteroides fragilis; assay: In vitro activity against Bacteroides fragilis (UC-2); how it was run: as §3

Work on `Cl.N[C@@H]1CCN(c2nc3c(cc2F)c(=O)c(C(=O)O)cn3-c2ccc(F)cc2F)C1` yielded an MIC [1] of 0.1 µg/mL, an MIC [2] of 0.1 µg/mL and an MIC [3] of 8 µg/mL. It also gave an MIC [4] of 0.2 µg/mL, an MIC [5] of 2 µg/mL and an MIC [6] of 1.56 µg/mL. It also gave an MIC [7] of 1.56 µg/mL, an MIC [8] of 0.25 µg/mL and an MIC [9] of 0.25 µg/mL. The MIC [10] was 2 µg/mL, the MIC [11] was 0.1 µg/mL and the MIC [12] was 2 µg/mL. The MIC [13] was 0.2 µg/mL, the MIC [14] was 0.25 µg/mL and the MIC [15] was 2 µg/mL. It also gave an MIC [16] of 0.1 µg/mL, an MIC [17] of 4 µg/mL and an MIC [18] of 0.05 µg/mL. The MIC [19] was 0.39 µg/mL, the MIC [20] was 0.25 µg/mL and the MIC [21] was 2 µg/mL. For the same molecule, the MIC [22] was 1 µg/mL, the MIC [23] was 0.1 µg/mL and the MIC [24] was 0.12 µg/mL. The MIC [25] was 0.01 µg/mL, the MIC [26] was 2 µg/mL and the MIC [27] was 0.39 µg/mL. It also gave an MIC [28] of 2 µg/mL, an MIC [29] of 0.39 µg/mL and an MIC [30] of 0.39 µg/mL. For the same molecule, the MIC [31] was 0.39 µg/mL, the MIC [32] was 6.2 µg/mL and the MIC [33] was 0.5 µg/mL. It also gave an MIC [34] of 2 µg/mL, an MIC [35] of 8 µg/mL and an MIC [36] of 1 µg/mL. It also gave an MIC [37] of 8 µg/mL, an MIC [38] of 0.39 µg/mL and an MIC [39] of 4 µg/mL. It also gave an MIC [40] of 0.05 µg/mL, an MIC [41] of 4 µg/mL and an MIC [42] of 4 µg/mL. For the same molecule, the MIC [43] was 0.1 µg/mL, the MIC [44] was 0.5 µg/mL and the MIC [45] was 2 µg/mL. The MIC [46] was 0.1 µg/mL, the MIC [47] was 0.39 µg/mL and the MIC [48] was 0.39 µg/mL. It also gave an MIC [49] of 0.5 µg/mL, an MIC [50] of 1 µg/mL and an MIC [51] of 0.05 µg/mL. The MIC [52] was 0.39 µg/mL, the MIC [53] was 3.1 µg/mL and the MIC [54] was 0.2 µg/mL. For the same molecule, the MIC [55] was 0.05 µg/mL, the MIC [56] was 2 µg/mL and the MIC [57] was 0.05 µg/mL. The MIC [58] was 0.5 µg/mL, the MIC [59] was 4 µg/mL and the MIC [60] was 2 µg/mL.
